ChEMBL document CHEMBL1149749, “Antibacterial activity of totarol and its potentiation” (1992)
Values after ≈ are worked out from the molar mass of the structure shown. Active and inactive are the calls of the source. The calls are words filed in the database; no cut-off is given here.

Key:
Cutibacterium acnes [1] = assay: Antibacterial activity against Propionibacterium acnes ATCC 11827 after 2 days by twofold serial dilution method; assay type: functional; conditions: ATCC 11827, 48 h
In short: (§1)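 Twofold serial broth dilution in each organism's own medium, DMF held at 1% in all tubes. The highest concentration was 400 µg/ml unless otherwise specified. MIC was taken as the lowest concentration with no visible growth, and determinations were done in duplicate.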

Candida albicans = assay: Antifungal activity against Candida albicans ATCC 18804 up to 400 ug/ml after 2 days by twofold serial dilution method; assay type: functional, organism-based; in short: as §1
Streptococcus mutans [2] = assay: Antibacterial activity against Streptococcus mutans ATCC 25175 after 2 days by twofold serial dilution method; assay type: functional; conditions: ATCC 25175, 48 h; in short: as §1
Penicillium chrysogenum = assay: Antifungal activity against Penicillium chrysogenum ATCC 10106 up to 400 ug/ml after 2 days by twofold serial dilution method; assay type: functional, organism-based; in short: as §1
Staphylococcus aureus [3] = assay: Antibacterial activity against penicillin-resistant Staphylococcus aureus ATCC 29247 after 2 days by twofold serial dilution method; assay type: functional; conditions: ATCC 29247, 48 h
In short: (§2)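 Twofold serial broth dilution, highest concentration 400 µg/ml. Samples were delivered in DMF, kept at 1% in the medium throughout. MIC was the lowest concentration with no visible growth, determined in duplicate.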

Malassezia = assay: Antifungal activity against Pityrosporum ovale ATCC 14521 up to 400 ug/ml after 2 days by twofold serial dilution method; assay type: functional, organism-based; in short: as §1
Klebsiella aerogenes = assay: Antibacterial activity against Enterobacter aerogenes ATCC 13048 up to 400 ug/ml after 2 days by twofold serial dilution method; assay type: functional, organism-based; in short: as §1
Staphylococcus aureus [4] = assay: Antibacterial activity against penicillin-susceptible Staphylococcus aureus ATCC 12598 after 2 days by twofold serial dilution method; assay type: functional; conditions: ATCC 12598, 48 h; in short: as §1
Saccharomyces cerevisiae = assay: Antifungal activity against Saccharomyces cerevisiae ATCC 7754 up to 400 ug/ml after 2 days by twofold serial dilution method; assay type: functional, organism-based; in short: as §1
Bacillus subtilis [5] = assay: Antibacterial activity against Bacillus subtilis ATCC 9372 after 2 days by twofold serial dilution method; assay type: functional; conditions: ATCC 9372, 48 h; in short: as §1
Escherichia coli = assay: Antibacterial activity against Escherichia coli ATCC 13048 up to 400 ug/ml after 2 days by twofold serial dilution method; assay type: functional, organism-based; in short: as §1
Pseudomonas aeruginosa = assay: Antibacterial activity against Pseudomonas aeruginosa ATCC 10145 up to 400 ug/ml after 2 days by twofold serial dilution method; assay type: functional, organism-based; in short: as §1
[6] = system: Corynebacterium ammoniagenes; assay: Antibacterial activity against Brevibacterium ammoniagenes ATCC 6872 after 2 days by twofold serial dilution method; assay type: functional; conditions: ATCC 6872, 48 h; in short: as §1
Bacillus subtilis [7] = assay: Antibacterial activity against Bacillus subtilis ATCC 9372 up to 400 ug/ml after 2 days by twofold serial dilution method; assay type: functional, organism-based; in short: as §1
Staphylococcus aureus [8] = assay: Antibacterial activity against penicillin-susceptible Staphylococcus aureus ATCC 12598 up to 400 ug/ml after 2 days by twofold serial dilution method; assay type: functional, organism-based; in short: as §1
Staphylococcus aureus [9] = assay: Antibacterial activity against penicillin-resistant Staphylococcus aureus ATCC 29247 up to 400 ug/ml after 2 days by twofold serial dilution method; assay type: functional, organism-based; in short: as §2
[10] = system: Corynebacterium ammoniagenes; assay: Antibacterial activity against Brevibacterium ammoniagenes ATCC 6872 up to 400 ug/ml after 2 days by twofold serial dilution method; assay type: functional, organism-based; in short: as §1
Streptococcus mutans [11] = assay: Antibacterial activity against Streptococcus mutans ATCC 25175 up to 400 ug/ml after 2 days by twofold serial dilution method; assay type: functional, organism-based; in short: as §1
Cutibacterium acnes [12] = assay: Antibacterial activity against Propionibacterium acnes ATCC 11827 up to 400 ug/ml after 2 days by twofold serial dilution method; assay type: functional, organism-based; in short: as §1

Row | SMILES | MIC (Cutibacterium acnes [1]) [µg/mL] | Activity (Candida albicans) | MIC (Streptococcus mutans [2]) [µg/mL] | Activity (Penicillium chrysogenum) | MIC (Staphylococcus aureus [3]) [µg/mL] | Activity (Malassezia) | Activity (Klebsiella aerogenes) | MIC (Staphylococcus aureus [4]) [µg/mL] | Activity (Saccharomyces cerevisiae) | MIC (Bacillus subtilis [5]) [µg/mL] | Activity (Escherichia coli) | Activity (Pseudomonas aeruginosa) | MIC [6] [µg/mL] | Activity (Bacillus subtilis [7]) | Activity (Staphylococcus aureus [8]) | Activity (Staphylococcus aureus [9]) | Activity [10] | Activity (Streptococcus mutans [11]) | Activity (Cutibacterium acnes [12]) | also measured
1 | CC(C)c1c(O)ccc2c1CC[C@H]1C(C)(C)CCC[C@]21C [TOTAROL] | 0.39 (≈ 1.36 µM) | inactive | 0.78 (≈ 2.72 µM) | inactive | 0.78 (≈ 2.72 µM) | inactive | inactive | 1.56 (≈ 5.45 µM) | inactive | 1.56 (≈ 5.45 µM) | inactive | inactive | 0.78 (≈ 2.72 µM) |  |  |  |  |  |  | MBC (Cutibacterium acnes [1]): 0.78 µg/mL (≈ 2.72 µM); MBC (Streptococcus mutans [2]): 0.78 µg/mL (≈ 2.72 µM); MBC (Staphylococcus aureus [4]): 1.56 µg/mL (≈ 5.45 µM); MBC (Bacillus subtilis [5]): 1.56 µg/mL (≈ 5.45 µM); MBC [6]: 6.25 µg/mL (≈ 21.8 µM)
2 | CC(C)c1c(O)ccc2c1CC[C@H]1[C@@](C)(C=O)CCC[C@]21C |  | inactive |  | inactive |  | inactive | inactive |  | inactive |  | inactive | inactive |  | inactive | inactive | inactive | inactive | inactive | inactive | 
3 | CC1(C)S[C@@H]2[C@H](NC(=O)Cc3ccccc3)C(=O)N2[C@H]1C(=O)O [PENICILLIN G] | 0.012 (≈ 0.0359 µM) |  | 0.049 (≈ 0.147 µM) |  | > 800 |  |  | 0.049 (≈ 0.147 µM) |  | 50 (≈ 150 µM) |  |  | 0.39 (≈ 1.17 µM) |  |  |  |  |  |  | 
4 | CC(C)c1c(O)ccc2c1CC[C@H]1[C@@](C)(CO)CCC[C@]21C |  | inactive |  | inactive |  | inactive | inactive |  | inactive |  | inactive | inactive |  | inactive | inactive | inactive | inactive | inactive | inactive | 
5 | CC(C)c1c(O)ccc2c1CC[C@H]1C(C)(C)[C@@H](O)CC[C@]21C [TOTARADIOL] | 25 (≈ 82.7 µM) | inactive | 200 (≈ 661 µM) | inactive |  | inactive | inactive | 50 (≈ 165 µM) | inactive | 25 (≈ 82.7 µM) | inactive | inactive | 100 (≈ 331 µM) |  |  |  |  |  |  | 
6 | CC(C)c1c(O)ccc2c1CC[C@H]1[C@@](C)(C(=O)O)CCC[C@]21C |  | inactive |  | inactive |  | inactive | inactive |  | inactive |  | inactive | inactive |  | inactive | inactive | inactive | inactive | inactive | inactive | 
